Measurements reported in ChEMBL document CHEMBL1649435, “The octadecyloxyethyl ester of (S)-9-[3-hydroxy-2-(phosphonomethoxy) propyl]adenine is a potent and selective inhibitor of hepatitis C virus replication in genotype 1A, 1B, and 2A replicons” (Antimicrob Agents Chemother, 2009).

Columns and labels:
[1] = Selectivity index, ratio of CC50 for human Huh7.5 cells to EC50 for HCV genotype 2A SGR-JFH-1 infected in human Huh7.5 cells; set-up: species or system Huh-7
Method in brief: (§1)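 SI is CC50 divided by EC50, both from the same BM4-5 FEO (1B) or SGR-JFH-1 FEO (2A) replicon Huh-7.5.1 cultures. Cells (10,000 per well) got compound up to 100 μM (0.3% DMSO final) for 48 to 72 h. EC50 came from the luciferase read-out, CC50 from a fluorescent viability/death assay. Each condition was run in triplicate.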

Hepatitis C virus [2] = test: Antiviral activity against HCV1B BM4-5 infected in human Huh7.5 cells assessed as decrease in intracellular viral RNA treated for 3 days measured 24 hrs after last dose by luciferase reporter gene-based […]; type: functional, organism-based, Hepacivirus hominis; conditions: genotype 1b BM4-5, Huh-7
Method in brief: (§2)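 Huh-7.5.1 human hepatoma cells stably carried the BM4-5 FEO (genotype 1B) or SGR-JFH-1 FEO (genotype 2A) replicon, selected with 500 μg/ml G-418. Cells were seeded at 10,000 per well and incubated with compound up to 100 μM (0.3% DMSO final) for 48 to 72 h. Luciferase light units gave dose-response EC50s. Each condition was run in triplicate, with 3 or 4 experimental replicates.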

[3] = Selectivity index, ratio of CC50 for human Huh7.5 cells to EC50 for HCV genotype 1B BM4-5 infected in human Huh7.5 cells; set-up: species or system Huh-7; method in brief: as §1
[4] = Cytotoxicity against human Huh7.5 cells administered for 3 days measured 24 hrs after last dose by neutral red dye uptake assay; type: cell-based, Huh-7
Hepatitis C virus [5] = test: Antiviral activity against HCV2A SGR-JFH-1 infected in human Huh7.5 cells assessed as decrease in intracellular viral RNA treated for 3 days measured 24 hrs after last dose by luciferase reporter gene-based […]; type: functional, organism-based, Hepacivirus hominis; conditions: genotype 2a SGR-JFH-1, Huh-7; method in brief: as §2

| SMILES | Selectivity Index [1] | EC50 (Hepatitis C virus [2]) [µM] | Selectivity Index [3] | CC50 at 72 h [4] [µM] | EC50 (Hepatitis C virus [5]) [µM] |
| --- | --- | --- | --- | --- | --- |
| CCCCCCCCCCCCCCCCCCOCCOP(=O)(O)CO[C@@H](CO)Cn1cnc2c(N)ncnc21 | >4 | 7 | >14 | > 100 | 26.7 |
| Nc1ncnc2c1ncn2C[C@H](CO)OCP(=O)(O)O |  | > 100 |  | > 100 | > 100 |
| CCCCCCCCCCCCCCCCOCCCOP(=O)(O)CO[C@@H](CO)Cn1cnc2c(N)ncnc21 | >2 | 6.71 | >15 | > 100 | 41 |
| Nc1ncnc2c1ncn2C[C@@H](CO)OCP(=O)(O)O |  | > 100 |  | > 100 | > 100 |
| CCCCCCCCCCCCCCCCOCCCOP(=O)(O)CO[C@H](CO)Cn1cnc2c(N)ncnc21 | 13 | 2.02 | 42 | 85.3 | 6.5 |
| CCCCCCCCCCCCCCCCCCOCCOP(=O)(O)CO[C@H](CO)Cn1cnc2c(N)ncnc21 | 52 | 1.31 | 27 | 35.6 | 0.69 |
